From ChEMBL document CHEMBL5321232, “Synthesis and biological evaluation of dual MDM2/XIAP inhibitors based on the tetrahydroquinoline scaffold” (Eur J Med Chem, 2023)

Experiments:
[1] = tested on: A-375; assay: Antiproliferative activity against human A-375 cells assessed as inhibition of cell growth incubated for 72 hrs by MTS assay; details: A-375, 72 h
[2] = tested on: MDA-MB-231; assay: Antiproliferative activity against human MDA-MB-231 cells assessed as inhibition of cell growth incubated for 72 hrs by MTS assay; type: functional, cell-based; details: MDA-MB-231, 72 h
Method in brief: (§1)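 Cells seeded at 3,000–8,000 per well according to growth rate and incubated overnight. They were then exposed to compounds over 3 nM–100 μM for 72 h, four replicates per concentration. MTS added, 1.5 h in the dark at 37 °C, absorbance read at 490 nm. IC50 normalized to untreated cells and fitted by nonlinear regression.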

[3] = tested on: CWR22R; assay: Antiproliferative activity against human 22Rv1 cells assessed as inhibition of cell growth incubated for 72 hrs by MTS assay; type: functional, cell-based; details: 22Rv1, 72 h
Method in brief: as §1

[4] = Antiproliferative activity against human EU-1 cells assessed as inhibition of cell growth incubated for 44 hrs by WST assay; type: functional, cell-based; details: EU-1, 44 h
Method in brief: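 Pediatric ALL-derived EU-1 cells grown in RPMI 1640 with 10% FBS, 2 mmol/L L-glutamine and penicillin/streptomycin at 37 °C, 5% CO2. Compounds given at graded concentrations for 44 h. WST (25 μg/well) then added for a further 4 h. OD read at 450 nm against a 620 nm reference, with cell-free wells for background.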

[5] = tested on: CWR22R; assay: Inhibition of colony formation in human 22Rv1 cells assessed as reduction in number of clonogenic cells incubated for 14 days and subsequent media replacement with compound for every 3 days by crystal violet staining based microscopic analysis; type: functional, cell-based; details: dose 1-10 µM, time 14.0 day
Method in brief: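 22Rv1 cells in log phase were seeded at 2,000 per well and incubated 72 h. They were then treated with 1, 5 or 10 μM for 14 days, with medium ± compound renewed every 3 days. Colonies were fixed in cold methanol, stained with 0.5% crystal violet and counted microscopically. Run in triplicate; area expressed relative to vehicle (100%) as mean ± SEM of three biological replicates.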

IC50 [1]	IC50 [2]	SMILES	IC50 [3]	IC50 [4]	inhibition [5]
3200 nM	1500 nM	CCc1cccc(NS(=O)(=O)c2ccc3c(c2)C2OCCC2C(c2ccc(C(=O)C(C)C)cc2)N3)c1 (configuration not stated)	1.1 µM	2100 nM	–
–	–	CN[C@@H](C)C(=O)N[C@H](C(=O)N1CCC[C@H]1C(=O)Nc1snnc1-c1ccccc1)C1CCCCC1 [GDC-0152]	–	800 nM	–
4700 nM	2000 nM	CC(=O)c1cccc(S(=O)(=O)Nc2ccc3c(c2)C2OCCC2C(c2ccc(C(=O)C(C)C)cc2)N3)c1 (configuration not stated)	7.7 µM	700 nM	–
> 10000 nM	3800 nM	CC(C)C(=O)c1ccc(C2Nc3ccc(S(=O)(=O)Nc4ccc5c(c4)COC5=O)cc3C3OCCC23)cc1 (configuration not stated)	–	3800 nM	–
900 nM	900 nM	CC(=O)c1cccc(NS(=O)(=O)c2ccc3c(c2)C2OCCC2C(c2ccccc2)N3)c1 (configuration not stated)	> 10 µM	1300 nM	–
1900 nM	600 nM	CC(=O)c1cccc(NS(=O)(=O)c2ccc3c(c2)C2OCCC2C(c2ccc(C(C)C)cc2)N3)c1 (configuration not stated)	> 10 µM	600 nM	–
> 10000 nM	> 10000 nM	O=S(=O)(Nc1ccccc1)c1ccc2c(c1)C1OCCC1C(C1CCCCC1)N2 (configuration not stated)	–	2600 nM	–
2500 nM	1300 nM	Cc1ccc(S(=O)(=O)Nc2ccc3c(c2)C2OCCC2C(c2ccc(C(=O)C(C)C)cc2)N3)cc1C (configuration not stated)	4 µM	600 nM	–
> 10000 nM	> 10000 nM	Cc1cc(NS(=O)(=O)c2ccc3c(c2)C2OCCC2C(C2CCCCC2)N3)ccc1C(F)(F)F (configuration not stated)	–	3300 nM	–
900 nM	1600 nM	CC(C)C(=O)c1ccc(C2Nc3ccc(S(=O)(=O)Nc4cccc(N(C)C)c4)cc3C3OCCC23)cc1 (configuration not stated)	0.7 µM	7500 nM	–
1800 nM	1100 nM	CN(C)c1cccc(NS(=O)(=O)c2ccc3c(c2)C2OCCC2C(C2CCCCC2)N3)c1 (configuration not stated)	> 10 µM	4000 nM	–
1300 nM	1100 nM	CC(=O)c1cccc(NS(=O)(=O)c2ccc3c(c2)C2OCCC2C(c2ccc4c(c2)CCO4)N3)c1 (configuration not stated)	6.3 µM	7200 nM	–
600 nM	> 10000 nM	CC(C)[C@@H](CS(=O)(=O)C(C)C)N1C(=O)[C@@](C)(CC(=O)O)C[C@H](c2cccc(Cl)c2)[C@H]1c1ccc(Cl)cc1 [NAVTEMADLIN]	0.3 µM	900 nM	–
2000 nM	2100 nM	CC(=O)c1ccc(NS(=O)(=O)c2ccc3c(c2)C2OCCC2C(c2ccc(C(=O)C(C)C)cc2)N3)cc1 (configuration not stated)	3.3 µM	1500 nM	–
7500 nM	2400 nM	CC1CCC(NS(=O)(=O)c2ccc3c(c2)C2OCCC2C(C2CCCCC2)N3)CC1 (configuration not stated)	> 10 µM	1900 nM	–
700 nM	1100 nM	Cc1ccc(NS(=O)(=O)c2ccc3c(c2)C2OCCC2C(C2CCN(C(=O)OC(C)(C)C)CC2)N3)cc1C (configuration not stated)	> 10 µM	1400 nM	–
9800 nM	5700 nM	Cc1ccc(NS(=O)(=O)c2ccc3c(c2)C2OCCC2C(C2CCCCC2)N3)cc1C (configuration not stated)	> 10 µM	800 nM	–

IC50 [1]	IC50 [2]	SMILES	IC50 [3]	IC50 [4]	inhibition [5]
12100 nM	3000 nM	Cc1ccc(NS(=O)(=O)c2ccc3c(c2)C2OCCC2C(C2CCOCC2)N3)cc1C (configuration not stated)	> 10 µM	1600 nM	–
4600 nM	3200 nM	Cc1ccc(NS(=O)(=O)c2ccc3c(c2)C2OCCC2C(c2ccc4c(c2)CCO4)N3)cc1C (configuration not stated)	> 10 µM	> 10000 nM	–
> 10000 nM	> 10000 nM	O=S(=O)(Nc1ccc(C(F)(F)F)c(C(F)(F)F)c1)c1ccc2c(c1)C1OCCC1C(C1CCCCC1)N2 (configuration not stated)	–	> 10000 nM	–
8100 nM	5100 nM	CC(=O)Nc1ccc(C2Nc3ccc(S(=O)(=O)Nc4ccc(C)c(C)c4)cc3C3OCCC23)cc1 (configuration not stated)	> 10 µM	4500 nM	–
1100 nM	1000 nM	CC(=O)c1cccc(NS(=O)(=O)c2ccc3c(c2)C2OCCC2C(C2CCCCC2)N3)c1 (configuration not stated)	> 10 µM	1500 nM	–
> 10000 nM	> 10000 nM	O=S(=O)(Nc1ccc(Cl)c(Cl)c1)c1ccc2c(c1)C1OCCC1C(C1CCCCC1)N2 (configuration not stated)	–	1800 nM	–
2200 nM	2200 nM	Cc1ccc(NS(=O)(=O)c2ccc3c(c2)C2OCCC2C(c2ccc(C(=O)C(C)C)cc2)N3)cc1C (configuration not stated)	5.3 µM	500 nM	Dose-Dependent Effect
2200 nM	1100 nM	CC(C)C(=O)c1ccc(C2Nc3ccc(S(=O)(=O)Nc4cccc(C(C)C)c4)cc3C3OCCC23)cc1 (configuration not stated)	2.1 µM	6500 nM	–
2500 nM	2200 nM	CC(=O)c1cccc(NS(=O)(=O)c2ccc3c(c2)C2OCCC2C(c2cccc(C(C)=O)c2)N3)c1 (configuration not stated)	> 10 µM	1000 nM	–
> 10000 nM	> 10000 nM	O=S(=O)(Nc1ccc(Br)c(Br)c1)c1ccc2c(c1)C1OCCC1C(C1CCCCC1)N2 (configuration not stated)	–	5100 nM	–
1300 nM	1900 nM	CCC(=O)c1cccc(NS(=O)(=O)c2ccc3c(c2)C2OCCC2C(c2ccc(C(=O)C(C)C)cc2)N3)c1 (configuration not stated)	3.5 µM	1500 nM	–
> 10000 nM	2200 nM	O=S(=O)(Nc1ccc2c(c1)CCCC2)c1ccc2c(c1)C1OCCC1C(C1CCCCC1)N2 (configuration not stated)	> 10 µM	2300 nM	–
> 10000 nM	> 10000 nM	Cc1ccc(NS(=O)(=O)c2ccc3c(c2)C2OCCC2C(c2c[nH]c4ccccc24)N3)cc1C (configuration not stated)	–	9200 nM	–
5100 nM	2000 nM	CC(C)C(=O)c1ccc(C2Nc3ccc(S(=O)(=O)Nc4cccc(C(C)(C)C)c4)cc3C3OCCC23)cc1 (configuration not stated)	1.3 µM	6200 nM	–
5900 nM	3300 nM	CC(C)C(=O)c1ccc(C2Nc3ccc(S(=O)(=O)Nc4ccc5c(c4)OCO5)cc3C3OCCC23)cc1 (configuration not stated)	7.9 µM	5300 nM	–
> 10000 nM	> 10000 nM	CC(=O)N1CCC(C2Nc3ccc(S(=O)(=O)Nc4ccc(C)c(C)c4)cc3C3OCCC32)CC1 (configuration not stated)	–	> 10000 nM	–
